{"data": "Published values pooled from the literature", "target": "Dual specificity mitogen-activated protein kinase kinase 1 (MAP2K1, Homo sapiens, UniProt Q02750)", "note": "Each line is one published result; the experiments were not run side by side."}
{"SMILES": "O=C(NCc1ncc(C(F)(F)F)cc1Cl)c1ccc2c(c1)C1(CCS(=O)(=O)CC1)[C@H](C1CC1)N2S(=O)(=O)c1ccc(F)cc1", "test": "cell-free assay, competition with immobilised ligand", "conditions": "1 µM", "quantity": "remaining binding", "result": "98%"}
{"SMILES": "O=C(Nc1cnn(-c2csc(C(=O)NC3COC3)c2)c1)Nc1c(F)cccc1Cl", "test": "enzyme activity, inhibitor", "conditions": "5 µM", "quantity": "remaining activity", "result": "107%"}
{"SMILES": "CCN(CC)CCNC(=O)c1c(C)[nH]c(/C=C2\\C(=O)Nc3ccc(F)cc32)c1C", "test": "enzyme activity, inhibitor", "conditions": "0.3 µM", "quantity": "inhibition", "result": "36%"}
{"SMILES": "CN(C)C1CCN(CC#Cc2nn(C3CCCC3)c3nc(NCc4ccccc4)ncc23)C1 (stereo not drawn)", "test": "enzyme activity, inhibitor, FRET", "conditions": "10 µM", "quantity": "inhibition", "result": "13%"}
{"SMILES": "COc1cc(Cl)c(C(=O)N[C@@H](CN[C@H]2CC[C@@H](N)CC2)Cc2ccc(C#N)cc2)cc1-c1ccc(CN[C@H](C)c2ccc(C)cc2)o1", "test": "enzyme activity, inhibitor", "conditions": "1 µM", "quantity": "remaining activity", "result": "98%"}
{"SMILES": "Cn1cnc(Br)c1C1=CN(c2ncnc3[nH]cnc23)CCS1", "test": "enzyme activity, inhibitor, radiometric", "conditions": "2 µM", "quantity": "inhibition", "result": "16.9%"}
{"SMILES": "Cc1nccc(COC(=O)N2C[C@@H]3[C@@H](CNC(=O)c4ccc5[nH]nnc5c4)[C@@H]3C2)n1", "test": "cell-free assay, competition with immobilised ligand", "conditions": "1 µM", "quantity": "remaining binding", "result": "92%"}
{"SMILES": "COc1cc2ncnc(Nc3ccc(Oc4ccccc4)cc3C)c2cc1OC", "test": "enzyme activity, inhibitor", "conditions": "1 µM", "quantity": "inhibition", "result": "11%"}
{"SMILES": "O=C1Nc2ccc(Cl)cc2C1=Cc1cc(Cl)c(O)c(Cl)c1", "test": "cell-free assay", "conditions": "0.5 µM", "quantity": "remaining signal", "result": "96.8%"}
{"SMILES": "C=CC(=O)Nc1cc(Nc2nccc(Nc3cc(Cl)c(F)cc3C(C)(C)O)n2)c(OC)cc1N1CC[C@@H](N(C)C)C1", "test": "enzyme activity, inhibitor", "conditions": "1 µM", "quantity": "inhibition", "result": "21%"}
{"SMILES": "O=C(O)[C@@H]1[C@@H](Cn2nnc3ccccc3c2=O)CC[C@H]1C(=O)c1ccc(OCCC2CCOCC2)cc1", "test": "cell-free assay, competition with immobilised ligand", "conditions": "1 µM", "quantity": "remaining binding", "result": "81%"}
{"SMILES": "COc1cc(/C=C/C(=O)CC(=O)/C=C/c2ccc(O)c(OC)c2)ccc1O", "test": "enzyme activity, inhibitor", "conditions": "1 µM", "quantity": "activity vs control", "result": "93%"}
{"SMILES": "CCN1CCN(Cc2ccc(NC(=O)c3ccc(C)c(Oc4ccnc5[nH]ccc45)c3)cc2C(F)(F)F)CC1", "test": "target engagement in cells, inhibitor, chemoproteomics", "system": "Huh-7", "conditions": "1 µM", "quantity": "inhibition", "result": "-41.7%"}
{"SMILES": "Cc1[nH]c(/C=C2\\C(=O)Nc3ccc(F)cc32)c(C)c1C(=O)N[C@H]1CCN(C(=O)N(C)C)C1", "test": "enzyme activity, inhibitor", "conditions": "0.1 µM", "quantity": "remaining activity", "result": "94%"}
{"SMILES": "CCCS(=O)(=O)Nc1ccc(F)c(C(=O)c2c[nH]c3ncc(-c4ccc(Cl)cc4)cc23)c1F", "test": "enzyme activity, inhibitor", "conditions": "1 µM", "quantity": "inhibition", "result": "< 10%"}
{"SMILES": "CNC(=O)Nc1ccc2c(c1)CC[C@@]21OC(=O)N(CC(=O)N(Cc2ccc(F)cc2)[C@@H](C)C(F)(F)F)C1=O", "test": "cell-free assay, competition with immobilised ligand", "conditions": "1 µM", "quantity": "remaining binding", "result": "85%"}
{"SMILES": "Nc1nc(NC2CCCCC2)sc1C(=O)c1ccccc1", "test": "enzyme activity, inhibitor", "conditions": "10 µM", "quantity": "remaining activity", "result": "68%"}
{"SMILES": "Cc1ccc(NC(=O)c2ccc(C)c(C(F)(F)F)c2)cc1C#Cc1nn(C2CCC(O)CC2)c2ncnc(N)c12 (stereo not drawn)", "test": "cell-free assay", "conditions": "10 µM", "quantity": "remaining signal", "result": "34%"}
{"SMILES": "CCCOc1ccc([C@H]2[C@H](C(=O)O)[C@@H](c3ccc4c(c3)OCO4)CN2CC(=O)Nc2c(CC)cccc2CC)cc1", "test": "cell-free assay, competition with immobilised ligand", "conditions": "1 µM", "quantity": "remaining binding", "result": "66%"}
{"SMILES": "CNCc1ccc(-c2cc(-c3nc(-c4ccc(S(=O)(=O)C(C)C)cc4)cnc3N)on2)cc1", "test": "enzyme activity, inhibitor", "conditions": "2 µM", "quantity": "inhibition", "result": "6%"}
{"SMILES": "FC(F)c1nc2ccccc2n1-c1nc(N2CCOCC2)nc(N2CCOCC2)n1", "test": "enzyme activity, inhibitor", "conditions": "10 µM", "quantity": "remaining activity", "result": "83%"}
{"SMILES": "CCOc1cc(-c2nncn2C)ccc1Nc1ncc2cc(C)nc(NCC(C)(C)C)c2n1", "test": "enzyme activity, inhibitor, FRET", "conditions": "1 µM", "quantity": "inhibition", "result": "16%"}
{"SMILES": "O=C(Nc1ccc(Oc2ccc(F)cc2)cc1)N1CCc2ncccc2[C@H]1c1ccc(F)cc1", "test": "cell-free assay, competition with immobilised ligand", "conditions": "1 µM", "quantity": "remaining binding", "result": "98%"}
{"SMILES": "CCCOc1ccc(OC)c(F)c1C(=O)c1ccc(C(=O)N[C@@H]2CNC[C@H]2NC(=O)c2ccc3[nH]ncc3c2)cc1", "test": "enzyme activity, inhibitor", "conditions": "10 µM", "quantity": "remaining activity", "result": "101%"}
{"SMILES": "Cc1cc(NC(=O)c2cccc3cc(-c4cccc5[nH]nc(N)c45)ccc23)ccc1F", "test": "enzyme activity, inhibitor", "conditions": "0.1 µM", "quantity": "activity vs control", "result": "102%"}
{"SMILES": "CNC(=O)c1cc(Oc2ccc(NC(=O)Nc3ccc(Cl)c(C(F)(F)F)c3)cc2)ccn1", "test": "enzyme activity, inhibitor", "conditions": "0.3 µM", "quantity": "inhibition", "result": "0%"}
{"SMILES": "CC(C)(C)c1nc(-c2cccc(NS(=O)(=O)c3c(F)cccc3F)c2F)c(-c2ccnc(N)n2)s1", "test": "enzyme activity, inhibitor, radiometric", "conditions": "1 µM", "quantity": "remaining activity", "result": "94%"}
{"SMILES": "FC(F)(F)Oc1cccc(-c2cnc3ccc(-c4ccncc4)nn23)c1", "test": "enzyme activity, inhibitor, radiometric", "conditions": "1 µM", "quantity": "activity vs control", "result": "79%"}
{"SMILES": "Cc1ccc(NC(=O)c2ccc(CN3CCN(C)CC3)cc2)cc1Nc1nc(-c2cccnc2)cs1", "test": "cell-free assay", "conditions": "0.5 µM", "quantity": "remaining signal", "result": "111%"}
{"SMILES": "CCN(CC)CCNC(=O)c1c(C)[nH]c(/C=C2\\C(=O)Nc3ccc(F)cc32)c1C", "test": "enzyme activity, inhibitor", "conditions": "0.1 µM", "quantity": "remaining activity", "result": "79%"}
{"SMILES": "CN1CC(Oc2cnc(C#N)cc2-c2ccn3nc(NC(=O)C4CC4)cc3c2)C1", "test": "enzyme activity, inhibitor", "conditions": "1 µM", "quantity": "inhibition", "result": "13%"}
{"SMILES": "Cc1ccc(Nc2nccc(N(C)c3ccc4c(C)n(C)nc4c3)n2)cc1S(N)(=O)=O", "test": "enzyme activity, inhibitor", "conditions": "10 µM", "quantity": "inhibition", "result": "1%"}
{"SMILES": "Cc1cc(-n2nc(Cc3cc(F)cc(C(F)(F)F)c3)nc2C)ccc1C(N)=O", "test": "cell-free assay, competition with immobilised ligand", "conditions": "1 µM", "quantity": "remaining binding", "result": "100%"}
{"SMILES": "CCN(CC)c1ccc(C2=NNC(=O)CC2C)cc1[N+](=O)[O-] (stereo not drawn)", "test": "enzyme activity, inhibitor", "conditions": "10 µM", "quantity": "remaining activity", "result": "126%"}
{"SMILES": "CS(=O)(=O)N1CCCC(NC(=O)[C@H](CCC2CCCCC2)NC(=O)c2ccc(CNC(=O)c3cnc4ccccn34)cc2)C1 (stereo partly drawn)", "test": "cell-free assay, competition with immobilised ligand", "conditions": "0.1 µM", "quantity": "remaining binding", "result": "100%"}
{"SMILES": "N#CCCc1ccc2c(c1)-c1[nH]c3ccc([N+](=O)[O-])cc3c1CC(=O)N2", "test": "cell-free assay", "conditions": "0.5 µM", "quantity": "remaining signal", "result": "97.1%"}
